In general, IC50 refers to the concentration needed to halve the response being measured. The term Ki denotes a measure of affinity in units of concentration, obtained from inhibition or displacement.

The target of experiment [1] is T1, von Hippel-Lindau disease tumor suppressor/Cyclin-dependent kinase 7 (Homo sapiens) (UniProt P50613+P40337). Nature of the experiment: PROTAC activity at CDK7/VHL in human Jurkat cells assessed as degradation of CDK7 at 0.1 uM measured after 16 hrs incubation by immunoblot analysis relative to control. The format is cell-based. The essentials:
(§1)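 Jurkat cells given VHL-recruiting compounds at 0.1 or 1 μM for 16 h. RIPA lysis, BCA normalization, 4–20% SDS-PAGE, nitrocellulose transfer. CDK7 (1:1000) and β-actin probed overnight at 4 °C, IRDye secondaries, Odyssey detection. Quantified against control, mean ± SEM from three independent biological replicates.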
On the technique in general: Immunoblotting shows a protein as a band on a membrane.

The target of experiment [2] is T1, von Hippel-Lindau disease tumor suppressor/Cyclin-dependent kinase 7 (Homo sapiens). Nature of the experiment: PROTAC activity at CDK7/VHL in human Jurkat cells assessed as degradation of CDK7 at 1 uM measured after 16 hrs incubation by immunoblot analysis relative to control. In kind it is cell-based. In a few lines: as §1
Experiment [3] deals with T2, CDK7/Cyclin H/MNAT1 (Homo sapiens, UniProt P50613). Put plainly: Inhibition of CDK7/CycH/MNAT1 (unknown origin) assessed as change in TR-FRET ratio using Cdk7/9tide as substrate and ATP by in vitro Adapta Eu kinase assay. The format is protein-complex assay. In a few lines:
(§2)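 Adapta Eu kinase assay run at ThermoFisher on CDK7/Cyclin H/MNAT1 with ATP at Km.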
Background: TR-FRET usually uses a lanthanide donor and a delayed reading to cut background.

The target of experiment [4] is T3, Protein cereblon/Cyclin-dependent kinase 7 (Homo sapiens) (UniProt P50613+Q96SW2). Put plainly: PROTAC activity at CDK7/CRBN in human Jurkat cells assessed as degradation of CDK7 at 1 uM measured after 16 hrs incubation by immunoblot analysis. In kind it is cell-based. In a few lines: (§3)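 Jurkat cells exposed to CRBN-recruiting bivalent compounds at 0.1 or 1 μM for 16 h. Lysed in RIPA with protease/phosphatase inhibitors, BCA-normalized, run on 4–20% SDS-PAGE and blotted to nitrocellulose. Probed with anti-CDK7 (1:1000) and β-actin (1:5000) overnight at 4 °C, IRDye secondaries, near-infrared imaging.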
T3 sequence (P50613 whole entry, looked up): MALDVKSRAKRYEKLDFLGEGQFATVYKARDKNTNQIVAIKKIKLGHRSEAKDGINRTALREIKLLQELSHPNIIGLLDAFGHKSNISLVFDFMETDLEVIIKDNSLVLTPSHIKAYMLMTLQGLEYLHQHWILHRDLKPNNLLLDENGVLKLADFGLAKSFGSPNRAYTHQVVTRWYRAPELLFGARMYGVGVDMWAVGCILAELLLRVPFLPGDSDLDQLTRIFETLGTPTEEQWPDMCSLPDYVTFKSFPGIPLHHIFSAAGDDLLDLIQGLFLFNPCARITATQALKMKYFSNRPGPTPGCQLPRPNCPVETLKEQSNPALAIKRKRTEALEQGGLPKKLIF
T3 sequence (Q96SW2 whole entry, looked up): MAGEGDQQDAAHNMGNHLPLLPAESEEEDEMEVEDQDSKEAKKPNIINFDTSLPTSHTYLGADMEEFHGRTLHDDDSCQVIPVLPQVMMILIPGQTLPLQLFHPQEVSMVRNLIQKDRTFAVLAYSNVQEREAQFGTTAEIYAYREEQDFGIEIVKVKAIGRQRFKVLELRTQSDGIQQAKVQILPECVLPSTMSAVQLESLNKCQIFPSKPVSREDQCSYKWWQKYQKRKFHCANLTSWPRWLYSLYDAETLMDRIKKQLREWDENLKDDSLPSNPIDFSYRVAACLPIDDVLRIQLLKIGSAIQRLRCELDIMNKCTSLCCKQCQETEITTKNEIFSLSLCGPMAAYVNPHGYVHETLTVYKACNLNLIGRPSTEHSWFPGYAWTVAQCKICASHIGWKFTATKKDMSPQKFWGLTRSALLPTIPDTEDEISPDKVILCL

The target of experiment [5] is T3, Protein cereblon/Cyclin-dependent kinase 7 (Homo sapiens). Put plainly: PROTAC activity at CDK7/CRBN in human Jurkat cells assessed as degradation of CDK7 at 0.1 uM measured after 16 hrs incubation by immunoblot analysis. In kind it is cell-based. In a few lines: as §3
For experiment [6], the system named is SU-DHL-5. Put plainly: Antiproliferative activity against human SU-DHL-5 cells assessed as cell viability measured after 72 hrs by CellTiter-Glo assay. In kind it is functional, cell-based. To be noted: SU-DHL-5, 72 h. In a few lines: (§4)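 Cells grown in RPMI 1640 with 10% heat-inactivated FBS and penicillin/streptomycin at 37 °C, 5% CO2, mycoplasma-negative. Seeded at 10^4/ml. Compounds dispensed digitally from 10 mM or 1 mM DMSO stocks, DMSO equalized, triplicate wells. After 72 h, CellTiter-Glo added for 10–15 min at room temperature and luminescence read.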
In general terms: In ATP-based viability assays light output follows the ATP content of the culture.

Experiment [7] concerns OVCAR-3. Put plainly: Antiproliferative activity against human OVCAR-3 cells assessed as cell viability measured after 72 hrs by CellTiter-Glo assay. In kind it is functional, cell-based. To be noted: OVCAR-3, 72 h. The essentials: as §4
Experiment [8] concerns the target T2, CDK7/Cyclin H/MNAT1. Put plainly: Inhibition of CDK7/CycH/MAT1 (unknown origin). Also on record: species or system Sf9. In a few lines: as §2
For experiment [9], the system named is A549. Put plainly: Antiproliferative activity against human A549 cells assessed as cell viability measured after 72 hrs by CellTiter-Glo assay. In kind it is functional, cell-based. The note with it: A549, 72 h. The essentials: as §4
In experiment [10] the test system is Jurkat. Put plainly: Antiproliferative activity against human Jurkat cells assessed as cell viability measured after 72 hrs by CellTiter-Glo assay. The format is functional, cell-based. The essentials:
as §4

For experiment [11], the system named is MOLT-4. Put plainly: Antiproliferative activity against human MOLT-4 cells assessed as cell viability measured after 72 hrs by CellTiter-Glo assay. In kind it is functional, cell-based. To be noted: MOLT-4, 72 h. In a few lines:
as §4

In experiment [12] the target is T2, CDK7/Cyclin H/MNAT1. Put plainly: Inhibition of recombinant GST-tagged CDK7/CycH/MAT1 (unknown origin) extracted from baculo-virus infected Sf9 insect cells assessed as inhibition constant using ATP containing 32P measured after 15 mins by Beckman liquid scintillation counter analysis. The format is cell-free.

The source made the active and inactive calls. The calls are words filed in the database; no cut-off is given here.

T1 sequence (P40337 whole entry, looked up): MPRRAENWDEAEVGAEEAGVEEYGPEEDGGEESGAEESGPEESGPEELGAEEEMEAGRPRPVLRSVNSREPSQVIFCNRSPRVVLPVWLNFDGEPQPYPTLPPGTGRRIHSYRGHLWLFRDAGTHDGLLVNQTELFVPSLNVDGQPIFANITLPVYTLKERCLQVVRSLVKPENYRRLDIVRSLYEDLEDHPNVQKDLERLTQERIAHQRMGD
T1 sequence (P50613 whole entry, looked up): as the sequence (P50613 whole entry, looked up) above
T2 sequence (P51946 whole entry): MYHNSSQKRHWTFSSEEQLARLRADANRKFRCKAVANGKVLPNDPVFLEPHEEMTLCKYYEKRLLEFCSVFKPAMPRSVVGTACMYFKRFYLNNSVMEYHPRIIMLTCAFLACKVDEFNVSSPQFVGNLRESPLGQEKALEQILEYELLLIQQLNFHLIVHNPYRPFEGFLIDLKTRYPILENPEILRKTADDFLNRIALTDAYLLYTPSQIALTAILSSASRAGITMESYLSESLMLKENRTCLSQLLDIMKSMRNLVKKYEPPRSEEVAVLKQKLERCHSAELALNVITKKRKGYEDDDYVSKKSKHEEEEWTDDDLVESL
T2 sequence (P50613 whole entry): as the sequence (P50613 whole entry, looked up) above
T2 sequence (P51948 whole entry, further chain): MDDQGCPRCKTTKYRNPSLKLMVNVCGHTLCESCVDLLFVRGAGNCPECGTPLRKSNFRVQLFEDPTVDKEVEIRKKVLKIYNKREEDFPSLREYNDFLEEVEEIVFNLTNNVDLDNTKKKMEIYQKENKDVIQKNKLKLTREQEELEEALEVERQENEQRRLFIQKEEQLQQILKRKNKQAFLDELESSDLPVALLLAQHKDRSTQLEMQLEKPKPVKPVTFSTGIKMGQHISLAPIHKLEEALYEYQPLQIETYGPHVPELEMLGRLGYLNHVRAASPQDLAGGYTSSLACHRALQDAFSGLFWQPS

Turning to `Cc1ncsc1-c1ccc([C@H](C)NC(=O)[C@@H]2C[C@@H](O)CN2C(=O)[C@@H](NC(=O)CCCNC(=O)c2ccc(C(=O)Nc3n[nH]c4c3CN(C(=O)N[C@H](CN(C)C)c3ccccc3)C4(C)C)cc2)C(C)(C)C)cc1`, the result in experiment [1] and in [2] was Active. In experiment [3], the IC50 stood at 5.6 nM.
On to `Cc1ncsc1-c1ccc([C@H](C)NC(=O)[C@@H]2C[C@@H](O)CN2C(=O)[C@@H](NC(=O)CCNC(=O)c2ccc(C(=O)Nc3n[nH]c4c3CN(C(=O)N[C@H](CN(C)C)c3ccccc3)C4(C)C)cc2)C(C)(C)C)cc1`, for which the outcome in experiment [1] and in [2] was Active. Moreover, the IC50 in experiment [3] was 8.7 nM.
In the case of `CN(C)C[C@@H](NC(=O)N1Cc2c(NC(=O)c3ccc(C(=O)NCCOCCOCCOCCNc4cccc5c4C(=O)N(C4CCC(=O)NC4=O)C5=O)cc3)n[nH]c2C1(C)C)c1ccccc1` (some centres not stated), the outcome in experiment [4] and in experiment [5] was inactive. The IC50 in [3] was determined as 17.7 nM.
As to `CN(C)C[C@@H](NC(=O)N1Cc2c(NC(=O)c3ccc(C(=O)NCCOCCNc4cccc5c4C(=O)N(C4CCC(=O)NC4=O)C5=O)cc3)n[nH]c2C1(C)C)c1ccccc1` (some centres not stated), the outcome in experiment [4] and in experiment [5] was inactive. Moreover, in experiment [3], the IC50 was determined as 11.3 nM.
With `CN(C)C[C@@H](NC(=O)N1Cc2c(NC(=O)c3ccc(C(=O)NCCNc4cccc5c4C(=O)N(C4CCC(=O)NC4=O)C5=O)cc3)n[nH]c2C1(C)C)c1ccccc1` (some centres not stated), the outcome in experiment [4] and in experiment [5] was inactive. Besides, the IC50 in [3] is 6.7 nM.
For the molecule `Cc1ncsc1-c1ccc(CNC(=O)C2[C@@H](O)CCN2C(=O)C(NC(=O)C2(F)CC2)C(C)(C)C)c(OCCOCCOCCNC(=O)c2ccc(C(=O)Nc3n[nH]c4c3CN(C(=O)N[C@H](CN(C)C)c3ccccc3)C4(C)C)cc2)c1` (some centres not stated), the result in [1] and in experiment [2] was Active. In addition, the IC50 in [3] worked out at 13.4 nM.
In the case of `Cc1ncsc1-c1ccc([C@H](C)NC(=O)[C@@H]2C[C@@H](O)CN2C(=O)[C@@H](NC(=O)CCOCCNC(=O)c2ccc(C(=O)Nc3n[nH]c4c3CN(C(=O)N[C@H](CN(C)C)c3ccccc3)C4(C)C)cc2)C(C)(C)C)cc1`, the outcome in [1] and in experiment [2] was Active. Also, the IC50 in experiment [3] was determined as 11.1 nM.
For the molecule `CN(C)C[C@@H](NC(=O)N1Cc2c(NC(=O)c3ccc(C(=O)NCCOCCOCCNc4cccc5c4C(=O)N(C4CCC(=O)NC4=O)C5=O)cc3)n[nH]c2C1(C)C)c1ccccc1` (some centres not stated), the result in experiment [4] and in experiment [5] was inactive. Moreover, in experiment [3], the IC50 stood at 6.4 nM.
On to `CN(C)C[C@@H](NC(=O)N1Cc2c(NC(=O)c3ccc(C(=O)NCCCCC#Cc4cccc5c4C(=O)N(C4CCC(=O)NC4=O)C5=O)cc3)n[nH]c2C1(C)C)c1ccccc1` (some centres not stated), for which the result in experiment [4] and in experiment [5] was inactive. Also, the half-maximal inhibitory concentration (IC50) in experiment [3] worked out at 13.3 nM.
As to `Cc1ncsc1-c1ccc([C@H](C)NC(=O)[C@@H]2C[C@@H](O)CN2C(=O)[C@@H](NC(=O)CCCCCc2ccc(C(=O)Nc3n[nH]c4c3CN(C(=O)N[C@H](CN(C)C)c3ccccc3)C4(C)C)cc2)C(C)(C)C)cc1`, the result in experiment [1] and in [2] was Active.
Regarding `CCC(=O)Nc1ccc(C(=O)Nc2n[nH]c3c2CN(C(=O)N[C@@H](CN(C)C)c2ccccc2)C3(C)C)cc1`, the IC50 stood at 176 nM in experiment [6]; 896 nM in [7]; 6.8 nM in [8]; 1630 nM in [9]; 1190 nM in experiment [10]; 598 nM in [11].
Turning to `CN(C)C[C@@H](NC(=O)N1Cc2c(NC(=O)c3ccc(C(=O)NCCCCCCCCOc4cccc5c4C(=O)N(C4CCC(=O)NC4=O)C5=O)cc3)n[nH]c2C1(C)C)c1ccccc1` (some centres not stated), the outcome in experiment [4] and in experiment [5] was inactive. Also, the IC50 in [3] came to 34.4 nM.
As for `Cc1ncsc1-c1ccc([C@H](C)NC(=O)[C@@H]2C[C@@H](O)CN2C(=O)[C@@H](NC(=O)CCCCOc2ccc(C(=O)Nc3n[nH]c4c3CN(C(=O)N[C@H](CN(C)C)c3ccccc3)C4(C)C)cc2)C(C)(C)C)cc1`, the outcome in [1] and in experiment [2] was Active. The IC50 in experiment [3] amounted to 12.6 nM.
Consider `Cc1ncsc1-c1ccc([C@H](C)NC(=O)[C@@H]2C[C@@H](O)CN2C(=O)[C@@H](NC(=O)CCCCCNC(=O)c2ccc(C(=O)Nc3n[nH]c4c3CN(C(=O)N[C@H](CN(C)C)c3ccccc3)C4(C)C)cc2)C(C)(C)C)cc1`, for which the outcome in experiment [1] and in [2] was Active. In [3], the IC50 is 8.1 nM.
As for `C=CC(=O)Nc1ccc(C(=O)Nc2n[nH]c3c2CN(C(=O)N[C@@H](CN(C)C)c2ccccc2)C3(C)C)cc1`, the Ki in [12] was 2.2 nM.
`Cc1ncsc1-c1ccc([C@H](C)NC(=O)[C@@H]2C[C@@H](O)CN2C(=O)[C@@H](NC(=O)CCOCCOCCNC(=O)c2ccc(C(=O)Nc3n[nH]c4c3CN(C(=O)N[C@H](CN(C)C)c3ccccc3)C4)cc2)C(C)(C)C)cc1`: the outcome in experiment [1] and in experiment [2] was Active. Also, the IC50 in [3] was found to be 7.6 nM.
`CN(C)C[C@@H](NC(=O)N1Cc2c(NC(=O)c3ccc(C(=O)NCCCCCOc4cccc5c4C(=O)N(C4CCC(=O)NC4=O)C5=O)cc3)n[nH]c2C1(C)C)c1ccccc1` (some centres not stated): the result in experiment [4] and in [5] was inactive. Also, the IC50 in experiment [3] was determined as 9.2 nM.
On to `CC(=O)N[C@H](C(=O)N1C[C@H](O)C[C@H]1C(=O)N[C@@H](C)c1ccc(-c2scnc2C(=O)NCCCCCNC(=O)c2ccc(C(=O)Nc3n[nH]c4c3CN(C(=O)N[C@H](CN(C)C)c3ccccc3)C4(C)C)cc2)cc1)C(C)(C)C`, for which the result in experiment [1] and in experiment [2] was Active. In experiment [3], the IC50 worked out at 8.6 nM.
With `CN(C)C[C@@H](NC(=O)N1Cc2c(NC(=O)c3ccc(C(=O)NCCCCCCNc4cccc5c4C(=O)N(C4CCC(=O)NC4=O)C5=O)cc3)n[nH]c2C1(C)C)c1ccccc1` (some centres not stated), the outcome in experiment [4] and in experiment [5] was inactive. In addition, the IC50 in experiment [3] is 9.4 nM.

The values above are taken from ChEMBL document CHEMBL5608193, “Discovery of bivalent small molecule degraders of cyclin-dependent kinase 7 (CDK7)” (Eur J Med Chem, 2024).
